# Experimental data published in ChEMBL document CHEMBL5724801, “EUbOPEN Chemogenomics Library - Multiplex” (2024).
# Values joined by “and” are separate entries in the source; they are usually repeats but may differ in a detail not shown here. Identical values can stand only once.
# How the values were obtained:
# Type in all cases: toxicity, cell-based
# [1] = test system: HEK-293T; assay: Multiplex assay against HEK293T; details: human
# Method in brief: (§1)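 Hoechst33342, BioTracker Green Microtubule Cytoskeleton Dye, MitoTracker Red and Annexin V Alexa Fluor 680 were added to live cells at seeding, and imaging on a CQ1 microscope at 37°C and 5% CO2 followed compound addition. Gating by CellPathfinder machine learning separated cells into Hoechst high-intensity objects or normal cells, then normal cells into healthy, pyknosed or fragmented nuclei, then pyknosed cells into mitotic or apoptotic. Per cents of healthy-nucleus cells are reported for the tubulin, mitochondrial-mass and membrane-permeability phenotypes.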
# [2] = test system: Fibroblast; assay: Multiplex assay against human fibroblast; method in brief: as §1
# [3] = test system: U2OS; assay: Multiplex assay against U2OS; details: human; method in brief: as §1
# [4] = 12 h, 1 µM, compound concentration 1 uM
# [5] = 12 h, 10 µM, compound concentration 10 uM
# [6] = 24 h, 1 µM, compound concentration 1 uM
# [7] = 24 h, 10 µM, compound concentration 10 uM
# [8] = 48 h, 1 µM, compound concentration 1 uM
# [9] = 48 h, 10 µM, compound concentration 10 uM
smiles,measurement,setting,value
CCCC(CCC)C(=O)O [VALPROIC ACID],Population Apoptotic (%),[1]; [4],39% and 28%
same,Population Fragmented Nuclei (%),[1]; [4],6% and 5%
same,Population Healthy Nuclei (%),[1]; [4],81% and 79%
same,Population Hoechst High Intensity Objects (%),[1]; [4],6% and 5%
same,Population Membrane Permeable-Phenotype (%),[1]; [4],0%
same,Population Mitochondria Different-Phenotype (%),[1]; [4],29% and 46%
same,Population Mitotic Cells (%),[1]; [4],60% and 71%
same,Population Normal (%),[1]; [4],93% and 94%
same,Population Pyknosed Nuclei (%),[1]; [4],12% and 15%
same,Population Tubulin-Different-Phenotype (%),[1]; [4],20% and 16%
same,Total Cell Count,[1]; [4],513 and 367
same,Population Apoptotic (%),[1]; [5],34% and 44%
same,Population Fragmented Nuclei (%),[1]; [5],6% and 7%
same,Population Healthy Nuclei (%),[1]; [5],82% and 81%
same,Population Hoechst High Intensity Objects (%),[1]; [5],6%
same,Population Membrane Permeable-Phenotype (%),[1]; [5],0%
same,Population Mitochondria Different-Phenotype (%),[1]; [5],40% and 49%
same,Population Mitotic Cells (%),[1]; [5],66% and 55%
same,Population Normal (%),[1]; [5],93%
same,Population Pyknosed Nuclei (%),[1]; [5],11%
same,Population Tubulin-Different-Phenotype (%),[1]; [5],26% and 20%
same,Total Cell Count,[1]; [5],455 and 446
same,Population Apoptotic (%),[1]; [6],28% and 45%
same,Population Fragmented Nuclei (%),[1]; [6],8% and 6%
same,Population Healthy Nuclei (%),[1]; [6],78% and 83%
same,Population Hoechst High Intensity Objects (%),[1]; [6],4%
same,Population Membrane Permeable-Phenotype (%),[1]; [6],1% and 0%
same,Population Mitochondria Different-Phenotype (%),[1]; [6],22% and 26%
same,Population Mitotic Cells (%),[1]; [6],71% and 54%
same,Population Normal (%),[1]; [6],95%
same,Population Pyknosed Nuclei (%),[1]; [6],12% and 9%
same,Population Tubulin-Different-Phenotype (%),[1]; [6],16% and 10%
same,Total Cell Count,[1]; [6],663 and 469
same,Population Apoptotic (%),[1]; [7],28% and 23%
same,Population Fragmented Nuclei (%),[1]; [7],9% and 8%
same,Population Healthy Nuclei (%),[1]; [7],81% and 86%
same,Population Hoechst High Intensity Objects (%),[1]; [7],4% and 3%
same,Population Membrane Permeable-Phenotype (%),[1]; [7],0%
same,Population Mitochondria Different-Phenotype (%),[1]; [7],16% and 30%
same,Population Mitotic Cells (%),[1]; [7],71% and 76%
same,Population Normal (%),[1]; [7],95% and 96%
same,Population Pyknosed Nuclei (%),[1]; [7],9% and 5%
same,Population Tubulin-Different-Phenotype (%),[1]; [7],15% and 11%
same,Total Cell Count,[1]; [7],649 and 593
same,Population Apoptotic (%),[1]; [8],19% and 36%
same,Population Fragmented Nuclei (%),[1]; [8],14% and 10%
same,Population Healthy Nuclei (%),[1]; [8],78% and 81%
same,Population Hoechst High Intensity Objects (%),[1]; [8],2% and 3%
same,Population Membrane Permeable-Phenotype (%),[1]; [8],3% and 1%
same,Population Mitochondria Different-Phenotype (%),[1]; [8],11% and 17%
same,Population Mitotic Cells (%),[1]; [8],80% and 63%
same,Population Normal (%),[1]; [8],97% and 96%
same,Population Pyknosed Nuclei (%),[1]; [8],6% and 8%
same,Population Tubulin-Different-Phenotype (%),[1]; [8],9% and 10%
same,Total Cell Count,[1]; [8],1112 and 700
same,Population Apoptotic (%),[1]; [9],21% and 27%
same,Population Fragmented Nuclei (%),[1]; [9],15% and 13%
same,Population Healthy Nuclei (%),[1]; [9],79% and 82%
same,Population Hoechst High Intensity Objects (%),[1]; [9],3% and 1%
same,Population Membrane Permeable-Phenotype (%),[1]; [9],1% and 2%
same,Population Mitochondria Different-Phenotype (%),[1]; [9],11% and 12%
same,Population Mitotic Cells (%),[1]; [9],78% and 72%
same,Population Normal (%),[1]; [9],96% and 98%
same,Population Pyknosed Nuclei (%),[1]; [9],5% and 4%
same,Population Tubulin-Different-Phenotype (%),[1]; [9],9% and 6%
same,Total Cell Count,[1]; [9],1088 and 947
same,Population Apoptotic (%),[2]; [4],42% and 57%
same,Population Fragmented Nuclei (%),[2]; [4],13% and 20%
same,Population Healthy Nuclei (%),[2]; [4],65% and 47%
same,Population Hoechst High Intensity Objects (%),[2]; [4],3% and 8%
same,Population Membrane Permeable-Phenotype (%),[2]; [4],2% and 10%
same,Population Mitotic Cells (%),[2]; [4],57% and 42%
same,Population Normal (%),[2]; [4],96% and 91%
same,Population Pyknosed Nuclei (%),[2]; [4],21% and 31%
same,Population Tubulin-Different-Phenotype (%),[2]; [4],27% and 49%
same,Population Apoptotic (%),[2]; [5],30% and 43%
same,Population Fragmented Nuclei (%),[2]; [5],29% and 16%
same,Population Healthy Nuclei (%),[2]; [5],60% and 53%
same,Population Hoechst High Intensity Objects (%),[2]; [5],4% and 2%
same,Population Membrane Permeable-Phenotype (%),[2]; [5],1% and 4%
same,Population Mitochondria Different-Phenotype (%),[2]; [5],3% and 8%
same,Population Mitotic Cells (%),[2]; [5],70% and 56%
same,Population Normal (%),[2]; [5],95% and 97%
same,Population Tubulin-Different-Phenotype (%),[2]; [5],16% and 41%
same,Population Apoptotic (%),[2]; [6],42% and 48%
same,Population Fragmented Nuclei (%),[2]; [6],11% and 22%
same,Population Healthy Nuclei (%),[2]; [6],69% and 53%
same,Population Hoechst High Intensity Objects (%),[2]; [6],5% and 7%
same,Population Membrane Permeable-Phenotype (%),[2]; [6],1% and 3%
same,Population Mitochondria Different-Phenotype (%),[2]; [6],2% and 7%
same,Population Mitotic Cells (%),[2]; [6],57% and 51%
same,Population Normal (%),[2]; [6],95% and 92%
same,Population Pyknosed Nuclei (%),[2]; [6],19% and 24%
same,Population Tubulin-Different-Phenotype (%),[2]; [6],22% and 54%
same,Population Apoptotic (%),[2]; [7],50% and 38%
same,Population Fragmented Nuclei (%),[2]; [7],27% and 30%
same,Population Healthy Nuclei (%),[2]; [7],66% and 46%
same,Population Hoechst High Intensity Objects (%),[2]; [7],6% and 3%
same,Population Membrane Permeable-Phenotype (%),[2]; [7],0% and 5%
same,Population Mitochondria Different-Phenotype (%),[2]; [7],1% and 4%
same,Population Mitotic Cells (%),[2]; [7],50% and 61%
same,Population Normal (%),[2]; [7],93% and 96%
same,Population Tubulin-Different-Phenotype (%),[2]; [7],21% and 41%
same,Population Apoptotic (%),[2]; [8],55% and 48%
same,Population Fragmented Nuclei (%),[2]; [8],18% and 36%
same,Population Healthy Nuclei (%),[2]; [8],66% and 44%
same,Population Hoechst High Intensity Objects (%),[2]; [8],7%
same,Population Membrane Permeable-Phenotype (%),[2]; [8],0% and 4%
same,Population Mitochondria Different-Phenotype (%),[2]; [8],1% and 7%
same,Population Mitotic Cells (%),[2]; [8],44% and 51%
same,Population Normal (%),[2]; [8],92%
same,Population Pyknosed Nuclei (%),[2]; [8],14% and 19%
same,Population Tubulin-Different-Phenotype (%),[2]; [8],19% and 55%
same,Population Apoptotic (%),[2]; [9],60%
same,Population Fragmented Nuclei (%),[2]; [9],30% and 33%
same,Population Healthy Nuclei (%),[2]; [9],60% and 51%
same,Population Hoechst High Intensity Objects (%),[2]; [9],1% and 5%
same,Population Membrane Permeable-Phenotype (%),[2]; [9],0% and 6%
same,Population Mitochondria Different-Phenotype (%),[2]; [9],1% and 5%
same,Population Mitotic Cells (%),[2]; [9],40% and 39%
same,Population Normal (%),[2]; [9],98% and 94%
same,Population Pyknosed Nuclei (%),[2]; [9],8% and 15%
same,Population Tubulin-Different-Phenotype (%),[2]; [9],18% and 46%
same,Population Apoptotic (%),[3]; [4],72% and 66%
same,Population Fragmented Nuclei (%),[3]; [4],28% and 14%
same,Population Healthy Nuclei (%),[3]; [4],63% and 77%
same,Population Hoechst High Intensity Objects (%),[3]; [4],6% and 2%
same,Population Membrane Permeable-Phenotype (%),[3]; [4],9% and 8%
same,Population Mitochondria Different-Phenotype (%),[3]; [4],7% and 3%
same,Population Mitotic Cells (%),[3]; [4],27% and 33%
same,Population Normal (%),[3]; [4],93% and 97%
same,Population Pyknosed Nuclei (%),[3]; [4],8%
same,Population Tubulin-Different-Phenotype (%),[3]; [4],8% and 6%
same,Population Apoptotic (%),[3]; [5],77% and 85%
same,Population Fragmented Nuclei (%),[3]; [5],30% and 21%
same,Population Healthy Nuclei (%),[3]; [5],66% and 70%
same,Population Hoechst High Intensity Objects (%),[3]; [5],4% and 0%
same,Population Membrane Permeable-Phenotype (%),[3]; [5],6% and 4%
same,Population Mitochondria Different-Phenotype (%),[3]; [5],3% and 4%
same,Population Mitotic Cells (%),[3]; [5],22% and 14%
same,Population Normal (%),[3]; [5],95% and 100%
same,Population Pyknosed Nuclei (%),[3]; [5],3% and 7%
same,Population Tubulin-Different-Phenotype (%),[3]; [5],4%
same,Population Apoptotic (%),[3]; [6],84% and 100%
same,Population Fragmented Nuclei (%),[3]; [6],24% and 17%
same,Population Healthy Nuclei (%),[3]; [6],66% and 74%
same,Population Hoechst High Intensity Objects (%),[3]; [6],6% and 3%
same,Population Membrane Permeable-Phenotype (%),[3]; [6],9%
same,Population Mitochondria Different-Phenotype (%),[3]; [6],6% and 2%
same,Population Mitotic Cells (%),[3]; [6],16% and 0%
same,Population Normal (%),[3]; [6],93% and 96%
same,Population Pyknosed Nuclei (%),[3]; [6],8%
same,Population Tubulin-Different-Phenotype (%),[3]; [6],9% and 7%
same,Population Apoptotic (%),[3]; [7],83% and 100%
same,Population Fragmented Nuclei (%),[3]; [7],25% and 17%
same,Population Healthy Nuclei (%),[3]; [7],71% and 78%
same,Population Hoechst High Intensity Objects (%),[3]; [7],2% and 0%
same,Population Membrane Permeable-Phenotype (%),[3]; [7],4% and 8%
same,Population Mitochondria Different-Phenotype (%),[3]; [7],3% and 4%
same,Population Mitotic Cells (%),[3]; [7],16% and 0%
same,Population Normal (%),[3]; [7],97% and 100%
same,Population Pyknosed Nuclei (%),[3]; [7],3% and 4%
same,Population Tubulin-Different-Phenotype (%),[3]; [7],3% and 5%
same,Population Apoptotic (%),[3]; [8],76% and 91%
same,Population Fragmented Nuclei (%),[3]; [8],20% and 16%
same,Population Healthy Nuclei (%),[3]; [8],69% and 72%
same,Population Hoechst High Intensity Objects (%),[3]; [8],3%
same,Population Membrane Permeable-Phenotype (%),[3]; [8],7% and 8%
same,Population Mitochondria Different-Phenotype (%),[3]; [8],5%
same,Population Mitotic Cells (%),[3]; [8],23% and 8%
same,Population Normal (%),[3]; [8],96%
same,Population Pyknosed Nuclei (%),[3]; [8],9% and 11%
same,Population Tubulin-Different-Phenotype (%),[3]; [8],5% and 6%
same,Population Apoptotic (%),[3]; [9],91% and 93%
same,Population Fragmented Nuclei (%),[3]; [9],20%
same,Population Healthy Nuclei (%),[3]; [9],71%
same,Population Hoechst High Intensity Objects (%),[3]; [9],2% and 1%
same,Population Membrane Permeable-Phenotype (%),[3]; [9],3% and 9%
same,Population Mitochondria Different-Phenotype (%),[3]; [9],2%
same,Population Mitotic Cells (%),[3]; [9],8% and 6%
same,Population Normal (%),[3]; [9],97% and 98%
same,Population Pyknosed Nuclei (%),[3]; [9],7%
same,Population Tubulin-Different-Phenotype (%),[3]; [9],1% and 4%
